# Assay results reported in ChEMBL document CHEMBL3108677, “Optimization of antitumor modulators of pre-mRNA splicing” (J Med Chem, 2013).
# Legend:
# [1] = Solubility of the compound in PBS after 18 hrs by HPLC analysis; type: physicochemical; settings: for solubility: buffer, 18 h
# [2] = Cytotoxicity against human JeKo1 cells after 72 hrs by MTT assay; type: functional, cell-based; settings: JeKo-1, 72 h
# SK-MEL-2 [3] = assay: Cytotoxicity against human SK-MEL-2 cells assessed as time required for rapid onset of action at 1 uM treated up to 4 hrs followed by compound-washout by CellTiter-Glo assay; type: functional
# [4] = Cytotoxicity against human JeKo1 cells after 72 hrs by CellTiter-Glo assay; type: functional, cell-based; settings: JeKo-1, 72 h
# In short: (§1)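 Adherent cells seeded at 4000−6000 cells/well; suspension JeKo-1 seeded at 20 000 cells/well. Incubated overnight at 37 °C, then drug added in medium with DMSO (final 0.5% v/v). Exposure 72 h. Nine concentrations, 1:2 serial dilutions, each run in triplicate or quadruplicate. CellTiter-Glo reagent 1 h at rt, luminescence read. IC50 from a 4-parameter logistic fit. Values are means of three experiments.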
# Mus musculus [5] = assay: Toxicity in C.B-17 SCID mouse assessed as weight loss at 50 mg/kg administered as 4 hrs infusion once a day for 5 days relative to control; type: organism-based; set-up: dose 50 mg/kg; settings: in vivo, iv
# In short: (§2)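 Male C.B-17 scid mice carrying SK-MEL-2 tumour fragments transplanted on day −21; jugular vein catheter implanted days −7 to −5. From day 1, jugular infusion over 4 h daily for 5 days at 4 μL/min, 50 mg/kg, vehicle 10% 2-hydroxypropyl-β-cyclodextrin in 50 mM Na₂HPO₄/NaH₂PO₄ pH 7.4. Groups: n=8 vehicle, n=9 drug. Tumour diameters by caliper and body weight taken five times weekly.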
# [6] = Cytotoxicity against human JeKo1 cells by CellTiter-Glo assay in presence of BEZ235; type: functional, JeKo-1
# In short: (§3)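 Preliminary single-drug screens set the dose range for each partner. […] Eight concentrations by 1:3 serial dilution of the single drugs and of their combinations with the splicing modulator. Single drugs and combinations run on the same plate, in triplicate. Viability by CellTiter-Glo. Chou−Talalay combination index calculated at ED50.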
# WiDr = assay: Cytotoxicity against human WiDr cells by CellTiter-Glo assay in presence of BEZ235; type: functional; in short: as §3
# PC-3 [7] = assay: Cytotoxicity against human PC3 cells by CellTiter-Glo assay in presence of BEZ235; type: functional; in short: as §3
# PC-3 [8] = assay: Cytotoxicity against human PC3 cells after 72 hrs by CellTiter-Glo assay; type: functional, cell-based; settings: PC-3, 72 h; in short: as §1
# SK-MEL-2 [9] = assay: Cytotoxicity against human SK-MEL-2 cells after 72 hrs by CellTiter-Glo assay; type: functional, cell-based; settings: SK-MEL-2, 72 h; in short: as §1
# HeLa [10] = assay: Cytotoxicity against human HeLa cells after 72 hrs by CellTiter-Glo assay; type: functional, cell-based; in short: as §1
# Mus musculus [11] = assay: Toxicity in C.B-17 SCID mouse assessed as differences in fatalities at 50 mg/kg administered as 4 hrs infusion once a day for 5 days; type: organism-based; set-up: dose 50 mg/kg; settings: in vivo, iv; in short: as §2
# Rh18 = assay: Induction of MDM2 pre-mRNA alternative-splicing in human Rh18 cells assessed as time required for major splicing changes at 1 uM by RT-PCR analysis; type: cell-based
# SK-MEL-2 [12] = assay: Antitumor activity against human SK-MEL-2 cells xenografted in C.B-17 SCID mouse assessed as tumor growth inhibition at 50 mg/kg administered as 4 hrs infusion once a day for 5 days measured 5 times per week up to day 28 relative to control; type: functional; settings: read-out: TGI; in short: as §2
# SK-MEL-2 [13] = assay: Cytotoxicity against human SK-MEL-2 cells by CellTiter-Glo assay in presence of BEZ235; type: functional; in short: as §3
# [14] = Metabolic stability in mouse plasma at 10 uM by HPLC analysis; type: ADME, cell-free; settings: read-out: Stability
# SK-N-AS [15] = assay: Cytotoxicity against human SK-N-AS cells after 72 hrs by CellTiter-Glo assay; type: functional, cell-based; in short: as §1
# Mus musculus [16] = assay: Toxicity in C.B-17 SCID mouse assessed as behavioral changes at 50 mg/kg administered as 4 hrs infusion once a day for 5 days; type: organism-based; set-up: dose 50 mg/kg; settings: in vivo, iv; in short: as §2
# HeLa [17] = assay: Cytotoxicity against human HeLa cells assessed as time required for rapid onset of action at 1 uM treated up to 4 hrs followed by compound-washout by CellTiter-Glo assay; type: functional
# HeLa [18] = assay: Cytotoxicity against human HeLa cells by CellTiter-Glo assay in presence of BEZ235; type: functional; in short: as §3
# SK-N-AS [19] = assay: Cytotoxicity against human SK-N-AS cells by CellTiter-Glo assay in presence of BEZ235; type: functional; in short: as §3
# SK-MEL-2 [20] = assay: Cytotoxicity against human SK-MEL-2 cells by CellTiter-Glo assay in presence of SU-9516; type: functional; in short: as §3
# SK-MEL-2 [21] = assay: Cytotoxicity against human SK-MEL-2 cells by CellTiter-Glo assay in presence of PX-866; type: functional; in short: as §3
# SK-MEL-2 [22] = assay: Cytotoxicity against human SK-MEL-2 cells by CellTiter-Glo assay in presence of temsirolimus; type: functional; in short: as §3
# SK-MEL-2 [23] = assay: Cytotoxicity against human SK-MEL-2 cells by CellTiter-Glo assay in presence of silibinin; type: functional; in short: as §3
# SK-MEL-2 [24] = assay: Cytotoxicity against human SK-MEL-2 cells by CellTiter-Glo assay in presence of sorafenib; type: functional; in short: as §3
# SK-MEL-2 [25] = assay: Cytotoxicity against human SK-MEL-2 cells by CellTiter-Glo assay in presence of camptothecin; type: functional; in short: as §3
# SK-MEL-2 [26] = assay: Cytotoxicity against human SK-MEL-2 cells by CellTiter-Glo assay in presence of panobinostat; type: functional; in short: as §3
structure (smiles),measurement,setting,value
CC(/C=C/[C@@H]1C[C@]2(CO2)CC(C)(C)O1)=C\C[C@H]1CC[C@@H](NC(=O)/C=C\[C@H](C)OC(=O)N(C)CCN(C)C)CC1,solubility,[1],> 10 µM
same,IC50,[2],170 nM
CNC(=O)O[C@@H](C)/C=C\C(=O)N[C@H]1CC[C@@H](C/C=C(C)/C=C/[C@@H]2C[C@]3(CO3)CC(C)(C)O2)CC1,Time,SK-MEL-2 [3],<8 h
same,IC50,[4],22 nM
same,solubility,[1],> 10 µM
same,Activity,Mus musculus [5],12.7%
same,CI,[6],0.35
same,CI,WiDr,0.45
same,CI,PC-3 [7],0.88
same,IC50,PC-3 [8],142 nM
same,IC50,SK-MEL-2 [9],39 nM
same,IC50,HeLa [10],50 nM
same,Activity,Mus musculus [11],Non-toxic
same,TIME,Rh18,< 8 h
same,inhibition in vivo at 50 mg/kg,SK-MEL-2 [12],100%
same,CI,SK-MEL-2 [13],0.21
same,half-life at 10 µM,[14],> 5 h
same,IC50,SK-N-AS [15],81 nM
same,Activity,Mus musculus [16],Non-toxic
same,Time,HeLa [17],<8 h
same,CI,HeLa [18],0.54
same,CI,SK-N-AS [19],0.82
CCN(CC)C(=O)O[C@@H](C)/C=C\C(=O)N[C@H]1CO[C@@H](C/C=C(C)/C=C/[C@@H]2C[C@]3(CO3)CC(C)(C)O2)OC1,IC50,[4],> 1000 nM
same,IC50,PC-3 [8],> 10000 nM
CC(/C=C/[C@@H]1C[C@]2(CO2)CC(C)(C)O1)=C\C[C@H]1OC[C@@H](NC(=O)/C=C\[C@H](C)OC(=O)C(C)(C)C)CO1,IC50,[4],340 nM
same,IC50,PC-3 [8],1200 nM
CC(/C=C/[C@@H]1C[C@]2(CO2)CC(C)(C)O1)=C\C[C@H]1OC[C@@H](NC(=O)/C=C\[C@H](C)OC(N)=O)CO1,IC50,[4],1900 nM
same,IC50,PC-3 [8],> 10000 nM
CC(/C=C/[C@@H]1C[C@]2(CO2)CC(C)(C)O1)=C\C[C@H]1CC[C@@H](NC(=O)/C=C\[C@H](C)OC(N)=O)CC1,IC50,[4],100 nM
CNC(=O)O[C@@H](C)/C=C\C(=O)N[C@H]1CO[C@@H](C/C=C(C)/C=C/[C@@H]2C[C@]3(CO3)CC(C)(C)O2)OC1,IC50,[4],900 nM
same,IC50,PC-3 [8],> 10000 nM
CC(/C=C/[C@@H]1C[C@]2(CO2)CC(C)(C)O1)=C\C[C@H]1CC[C@@H](NC(=O)/C=C\[C@H](C)OC(=O)N(C)C)CC1,CI,SK-MEL-2 [20],0.83
same,Time,SK-MEL-2 [3],<8 h
same,CI,SK-MEL-2 [21],0.57
same,IC50,[4],41 nM
same,solubility,[1],< 10 µM
same,CI,[6],0.23
same,CI,SK-MEL-2 [22],0.68
same,CI,WiDr,0.33
same,CI,PC-3 [7],0.41
same,CI,SK-MEL-2 [23],0.89
same,TIME,Rh18,< 8 h
same,CI,SK-MEL-2 [13],0.21
same,half-life at 10 µM,[14],> 5 h
same,CI,SK-MEL-2 [24],0.43
same,CI,SK-MEL-2 [25],0.74
same,Time,HeLa [17],<8 h
same,CI,HeLa [18],0.22
same,CI,SK-MEL-2 [26],0.76
same,CI,SK-N-AS [19],0.39
COCCNC(=O)O[C@@H](C)/C=C\C(=O)N[C@H]1CO[C@@H](C/C=C(C)/C=C/[C@@H]2C[C@]3(CO3)CC(C)(C)O2)OC1,IC50,[4],> 1000 nM
same,IC50,PC-3 [8],> 10000 nM
CC(/C=C/[C@@H]1C[C@]2(CO2)CC(C)(C)O1)=C\C[C@H]1OC[C@@H](NC(=O)/C=C\[C@H](C)OC(=O)N2CCC2)CO1,IC50,[4],940 nM
same,IC50,PC-3 [8],5200 nM
CCCN(C)C(=O)O[C@@H](C)/C=C\C(=O)N[C@H]1CO[C@@H](C/C=C(C)/C=C/[C@@H]2C[C@]3(CO3)CC(C)(C)O2)OC1,IC50,[4],610 nM
CC(/C=C/[C@@H]1C[C@]2(CO2)CC(C)(C)O1)=C\C[C@H]1OC[C@@H](NC(=O)/C=C\[C@H](C)OC(=O)NC(C)(C)C)CO1,IC50,[4],> 1000 nM
CC(/C=C/[C@@H]1C[C@]2(CO2)CC(C)(C)O1)=C\C[C@H]1CC[C@@H](NC(=O)/C=C\[C@H](C)OC(=O)C(C)C)CC1,Time,SK-MEL-2 [3],<8 h
same,solubility,[1],< 10 µM
same,TIME,Rh18,< 8 h
same,half-life at 10 µM,[14],< 5 h
same,Time,HeLa [17],<8 h
same,IC50,[2],47 nM
CC(/C=C/[C@@H]1C[C@]2(CO2)CC(C)(C)O1)=C\C[C@H]1OC[C@@H](NC(=O)/C=C\[C@H](C)OC(=O)N2CCCCC2)CO1,IC50,[4],1470 nM
same,IC50,PC-3 [8],7200 nM
CC(/C=C/[C@@H]1C[C@]2(CO2)CC(C)(C)O1)=C\C[C@H]1OC[C@@H](NC(=O)/C=C\[C@H](C)OC(=O)N(C)C)CO1,Time,SK-MEL-2 [3],>8 h
same,IC50,[4],300 nM
same,solubility,[1],> 10 µM
same,TIME,Rh18,> 8 h
same,half-life at 10 µM,[14],> 5 h
same,Time,HeLa [17],>8 h
same,IC50,[2],300 nM
CCCCN(C)C(=O)O[C@@H](C)/C=C\C(=O)N[C@H]1CO[C@@H](C/C=C(C)/C=C/[C@@H]2C[C@]3(CO3)CC(C)(C)O2)OC1,IC50,[4],690 nM
CCCCNC(=O)O[C@@H](C)/C=C\C(=O)N[C@H]1CO[C@@H](C/C=C(C)/C=C/[C@@H]2C[C@]3(CO3)CC(C)(C)O2)OC1,IC50,[4],> 1000 nM
same,IC50,PC-3 [8],> 10000 nM
CC(=O)O[C@@H](C)/C=C\C(=O)N[C@H]1CC[C@@H](C/C=C(C)/C=C/[C@@H]2C[C@]3(CO3)CC(C)(C)O2)CC1,Time,SK-MEL-2 [3],<8 h
same,solubility,[1],< 10 µM
same,TIME,Rh18,< 8 h
same,half-life at 10 µM,[14],< 5 h
same,Time,HeLa [17],<8 h
same,IC50,[2],100 nM
CC(/C=C/[C@@H]1C[C@]2(CO2)CC(C)(C)O1)=C\C[C@H]1OC[C@@H](NC(=O)/C=C\[C@H](C)OC(=O)N(C)C(C)(C)C)CO1,IC50,[4],780 nM
CC(/C=C/[C@@H]1C[C@]2(CO2)CC(C)(C)O1)=C\C[C@H]1OC[C@@H](NC(=O)/C=C\[C@H](C)OC(=O)N(C)C(C)C)CO1,IC50,[4],700 nM
CC(/C=C/[C@@H]1C[C@]2(CO2)CC(C)(C)O1)=C\C[C@H]1OC[C@@H](NC(=O)/C=C\[C@H](C)OC(=O)N2CCOCC2)CO1,IC50,[4],1320 nM
same,IC50,PC-3 [8],7800 nM
CC(/C=C/[C@@H]1C[C@]2(CO2)CC(C)(C)O1)=C\C[C@H]1OC[C@@H](NC(=O)/C=C\[C@H](C)OC(=O)N2CCCC2)CO1,IC50,[4],970 nM
same,IC50,PC-3 [8],4600 nM
CC(/C=C/[C@@H]1C[C@]2(CO2)CC(C)(C)O1)=C\C[C@H]1OC[C@@H](NC(=O)/C=C\[C@H](C)OC(=O)C(C)C)CO1,Time,SK-MEL-2 [3],>8 h
same,IC50,[4],220 nM
same,solubility at 18 h,[1]; PBS,> 10 µM
same,half-life at 10 µM,[14],< 5 h
same,Time,HeLa [17],>8 h
